Where two headings read alike, the source gives them in different places.
Legend:
[1] = tested on: P. falciparum; settings: cited from earlier work
[2] = tested on: T. cruzi epimastigotes; experiment: Anti-T. cruzi MTT viability assay, epimastigotes; type: cell-based, Trypanosoma cruzi
[3] = tested on: L. amazonensis promastigotes; experiment: Anti-leishmanial MTT viability assay, L. amazonensis promastigotes; type: cell-based, Leishmania (L.) amazonensis
[4] = tested on: L. infantum promastigotes; experiment: Anti-leishmanial MTT viability assay, L. infantum promastigotes; type: cell-based, Leishmania (L.) infantum
[5] = tested on: HepG2; experiment: Cytotoxicity on HepG2 cells; type: cell-based; settings: HepG2, 24 h, MTT
[6] = tested on: P. falciparum (3D7); experiment: Anti-plasmodial SYBR green assay, P. falciparum 3D7 blood parasites; type: cell-based, Plasmodium falciparum
[7] = tested on: P. falciparum; experiment: Stage-specific inhibitory activity on highly-synchronized parasites; type: cell-based, Plasmodium falciparum; settings: 10-fold IC50, synchronized parasites
[8] = tested on: P. falciparum; experiment: In vitro association with artesunate; type: cell-based, Plasmodium falciparum; settings: isobologram analysis
[9] = tested on: HepG2 cells; experiment: HepG2 cell morphology by microscopy after treatment; type: cell-based, human; settings: 24 h, concentration 10-fold higher than IC50 (10 μM)
[10] = tested on: intracellular L. (L.) amazonensis amastigotes; experiment: Intracellular L.; type: cell-based, Leishmania (L.) amazonensis; settings: for intracellular parasitism (in words): 6.125, 25, 50 or 100 μM, 24 h; for reduction of the amastigote number over the control group: at higher concentrations, 24 h incubation, infected BALB/c macrophages
Procedure, shortened: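 BALB/c bone-marrow-derived macrophages infected with stationary-phase L. (L.) amazonensis promastigotes (MHOM/BR/1973/M2269) at MOI 10 for 1 h, washed three times with PBS, then held 24 h at 33 °C, 5% CO2. Test compound added at 6.125, 25, 50 or 100 μM for 24 h at 33 °C. Cells washed, MeOH-fixed and stained; amastigotes counted in 300 cells on triplicate coverslips. Percent reduction taken versus untreated infected cells; two independent experiments.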

[11] = tested on: T. cruzi; settings: cited from earlier work
[12] = tested on: T. brucei rhodesiense; settings: cited from earlier work
[13] = tested on: Leishmania donovani; settings: cited from earlier work
[14] = Plasmodium falciparum, 3D7, read-out: P. falciparum (3D7) EC50+/−S.D., 3D7 sensitive strain, SYBR green

EC50 [6, 14] [µM] | SMILES | anti-plasmodial activity against P. falciparum (in words) [6] | other results
 | COC(=O)c1cc(Br)c(Br)[nH]1 |  | anti-parasitic activity against P. falciparum [1]: 7.9 µg/mL
 | O=C(O)c1cc(Br)c(Br)[nH]1 [4,5-dibromo-1H-pyrrole-2-carboxylic acid] |  | anti-parasitic activity against P. falciparum [1]: 5.8 µg/mL
1.1 ± 0.1 | O=C(NCCCCNCCCNC(=O)c1cc(Br)c(Br)[nH]1)c1cc(Br)c(Br)[nH]1 [Compound 1, pseudoceratidine] |  | anti-parasitic activity against T. cruzi (in words) [2]: essentially inactive; anti-parasitic activity against L. (L.) amazonensis (in words) [3]: essentially inactive; anti-parasitic activity against L. (L.) infantum (in words) [4]: essentially inactive; HepG2 MDL50+/−S.D. [5]: 16 ± 1 (14.6 – 17.4) μM; stage-specific inhibitory activity (in words) [7]: inhibitory activity in the early ring stages; interaction effect in combination with artesunate [8]: additive; toxicity for HepG2 cells by microscopic morphology [9]: not toxic
4 ± 1 | CN(CCCCNC(=O)c1cc(Br)c(Br)[nH]1)CCCNC(=O)c1cc(Br)c(Br)[nH]1 [Compound 16, N-Methyl-pseudoceratidine] | still active | 
> 10 | [N-]=[N+]=NCC(=O)N(CCCCNC(=O)c1cc(Br)c(Br)[nH]1)CCCNC(=O)c1cc(Br)c(Br)[nH]1 [Compound 17] | inactive | anti-parasitic activity against T. cruzi (in words) [2]: inactive; anti-parasitic activity against L. (L.) amazonensis (in words) [3]: inactive; anti-parasitic activity against L. (L.) infantum (in words) [4]: inactive
> 10 | O=C(NCCCCCNC(=O)c1cc(Br)c(Br)[nH]1)c1cc(Br)c(Br)[nH]1 [Compound 20] | inactive | anti-parasitic activity against T. cruzi (in words) [2]: good anti-parasitic activity; anti-parasitic activity against L. (L.) amazonensis (in words) [3]: active, but considerably less potent
> 10 | O=C(NCCCCCCCCNC(=O)c1cc(Br)c(Br)[nH]1)c1cc(Br)c(Br)[nH]1 [Compound 21] | inactive | 
2 ± 1 | O=C(NCCCCCCNCCCCCCNC(=O)c1cc(Br)c(Br)[nH]1)c1cc(Br)c(Br)[nH]1 [Compound 25] | as active as pseudoceratidine | 
> 10 | O=C(NCCSCCNC(=O)c1cc(Br)c(Br)[nH]1)c1cc(Br)c(Br)[nH]1 [Compound 27] | inactive | anti-parasitic activity against T. cruzi (in words) [2]: weak activity; anti-parasitic activity against L. (L.) amazonensis (in words) [3]: active, but considerably less potent
> 10 | O=C(NCCCCCNC(=O)c1ccc[nH]1)c1ccc[nH]1 [Compound 28] |  | 
> 10 | O=C(NCCCCNCCCNC(=O)c1ccc[nH]1)c1ccc[nH]1 [Compound 29] | completely inactive | 
7 ± 1 | O=C(NCCCCNCCCNC(=O)c1cc(Br)c[nH]1)c1cc(Br)c[nH]1 [Compound 31, 2,21-debromopseudoceratidine] |  | 
> 10 | O=C(NCCCCNCCCNC(=O)c1cc(Cl)c(Cl)[nH]1)c1cc(Cl)c(Cl)[nH]1 [Compound 33] | completely inactive | 
> 10 | O=C(NCCCCNCCCNC(=O)c1ccc(F)[nH]1)c1ccc(F)[nH]1 [Compound 35] | completely inactive | 
> 10 | O=C(NCCCCNCCCNC(=O)c1cc2ccccc2[nH]1)c1cc2ccccc2[nH]1 [Compound 38] |  | 
> 10 | O=C(NCCCCNCCCNC(=O)c1nc2ccccc2[nH]1)c1nc2ccccc2[nH]1 [Compound 39] |  | 
> 10 | O=C(NCCCCNCCCNC(=O)c1ccc(Br)s1)c1ccc(Br)s1 [Compound 42] |  | intracellular parasitism (in words) [10]: reduced in a dose-dependent manner; reduction of the amastigote number over the control group [10]: approximately 80%; anti-parasitic activity against L. (L.) amazonensis (in words) [3]: active, but considerably less potent
> 10 | Cc1ccc(C(=O)NCCCCNCCCNC(=O)c2ccc(C)s2)s1 [Compound 43] |  | 
> 10 | O=C(NCCCCNCCCNC(=O)c1cccc(Cl)n1)c1cccc(Cl)n1 [Compound 46] |  | 
> 10 | Cc1cccc(C(=O)NCCCCNCCCNC(=O)c2cccc(C)n2)n1 [Compound 47] |  | 
3 ± 1 | O=C(NCCCCNCCCNC(=O)c1cc(Br)c(Br)o1)c1cc(Br)c(Br)o1 [Compound 50] |  | intracellular parasitism (in words) [10]: reduced in a dose-dependent manner; reduction of the amastigote number over the control group [10]: approximately 80%; anti-parasitic activity against L. (L.) amazonensis (in words) [3]: active, but considerably less potent
 | Cc1ccc(C(=O)NCCCCNCCCNC(=O)c2ccc(C)o2)o1 [Compound 51] | completely inactive | 
 | Nc1ncc(/C=C/CNC(=O)c2cc(Br)c(Br)[nH]2)[nH]1 [Oroidin] |  | activity against T. cruzi (in words) [11]: inactive; anti-parasitic activity against P. falciparum [1]: 3.9 µg/mL; activity against T. brucei rhodesiense [12]: 17.3 µg/mL; activity against Leishmania donovani (in words) [13]: inactive

SMILES | EC50 [6, 14] [µM] | anti-plasmodial activity against P. falciparum (in words) [6] | other results
O=C(NCCCNCCCCNCCCNC(=O)c1cc(Br)c(Br)[nH]1)c1cc(Br)c(Br)[nH]1 [Compound 23] | 1.9 ± 1.2 | as active as pseudoceratidine | intracellular parasitism (in words) [10]: reduced in a dose-dependent manner; reduction of the amastigote number over the control group [10]: approximately 80%; anti-parasitic activity against L. (L.) amazonensis (in words) [3]: active, but considerably less potent; EC50 ([6]; read-out: P. falciparum (3D7) EC50+/−S.D., 3D7 sensitive strain, SYBR green): 2 ± 1 µM

— paper PMC5989537 (Journal of natural products, 2018)
